PMC3072167 (Bioorganic & medicinal chemistry letters, 2011)
“Also recorded” adds a separate entry of the source.

What was measured:
[1] = biological target: chymotrypsin-like (ChT-L) activities of the 20S proteasome (Homo sapiens, UniProt P28074); test: Inhibition of chymotrypsin-like; type: biochemical; conditions: qualitative statements in text
[2] = biological target: chymotrypsin-like activity of the proteasome (Homo sapiens, UniProt P28074); test: Enzyme kinetic study; type: biochemical
In short: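 The 20S proteasome chymotrypsin-like activity was measured across a range of Suc-Leu-Leu-Val-Tyr-AMC concentrations, with or without 2 μM or 4 μM test compound. Cleaved substrate was read as fluorescence units, and reaction rates were plotted as Lineweaver-Burk plots to derive Km and Vmax. Each point is the average of two independent experiments.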

[3] = test system: HeLa Ub^G76V-GFP cells; test: Cell based proteasome assay: accumulation of UbG76V-GFP; conditions: 7.5 uM for 24 hours; fluorescence microscope
In short: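 HeLa cells stably expressing UbG76V-GFP, seeded at 10,000 cells per well in growth medium, were cultured with test compound (7.5 uM) for 24 hours. Intracellular UbG76V-GFP accumulation was recorded as green fluorescence by fluorescence microscopy.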

For `COC(=O)CC[C@@H](C)[C@H]1CC[C@H]2[C@@H]3CC[C@@H]4C[C@H](OC(=O)CCCCCC(=O)O)CC[C@]4(C)[C@H]3CC[C@]12C` [Compound 16], the “Inhibition of the chymotrypsin-like activity of the 20S proteasome, in words” value (from here on “Inhibition … in words”) [1] was “loss of inhibitory activity”.
For `C[C@H]1[C@H](C)CC[C@]2(C(=O)O)CC[C@]3(C)C(=CC[C@@H]4[C@@]5(C)CC[C@H](O)C(C)(C)[C@@H]5CC[C@]43C)[C@H]12` [ursolic acid, reference compound], the “Inhibition … in words” value [1] was “only LA inhibited”.
`CC1(C)C=C2[C@H]3CC[C@@H]4[C@@]5(C)CCC(=O)C(C)(C)[C@@H]5CC[C@@]4(C)[C@]3(C)CC[C@@]2(C(=O)O)CC1` [moronic acid, reference compound] was tested, and the “Inhibition … in words” value [1] was “only LA inhibited”.
`C[C@H](CCC(=O)O)[C@H]1CC[C@H]2[C@@H]3CC[C@@H]4C[C@H](OC(=O)CCCCCC(=O)O)CC[C@]4(C)[C@H]3CC[C@]12C` [Compound 8] was tested, and the “Inhibition … in words” value [1] was “did not inhibit”.
For `CCOC(=O)CC[C@@H](C)[C@H]1CC[C@H]2[C@@H]3CC[C@@H]4C[C@H](OC(=O)CCCCCC(=O)O)CC[C@]4(C)[C@H]3CC[C@]12C` [Compound 17], the “Inhibition … in words” value [1] was “loss of inhibitory activity”.
For `CCOC(=O)CC[C@@H](C)[C@H]1CC[C@H]2[C@@H]3CC[C@@H]4C[C@H](O)CC[C@]4(C)[C@H]3CC[C@]12C` [Compound 2], the “Inhibition … in words” value [1] was “loss of inhibitory activity”.
In the case of `C[C@H](CCC(=O)O)[C@H]1CC[C@H]2[C@@H]3CC[C@@H]4C[C@H](OC(=O)CC5(CC(=O)O)CCCC5)CC[C@]4(C)[C@H]3CC[C@]12C` [Compound 10], the “Mode of proteasome inhibition” value ([2]; Lineweaver-Burk plot, 2 μM and 4 μM compound, substrate Suc-Leu-Leu-Val-Tyr-AMC) is reported as “noncompetitive inhibitor”, the “Effect on Michaelis-Menten constant (Km) of the substrate” value ([2]; compound at 2 μM and 4 μM) is reported as “without affecting” and the “Effect on maximum reaction rate (Vmax) of the proteasomal activity” value ([2]; compound at 2 μM and 4 μM) is reported as “reduced”. The “Accumulation of Ub^G76V-GFP (green fluorescence) in cells” value [3] was “resulted in accumulation of Ub^G76V-GFP; also recorded: inhibited the proteasome”.
With `COC(=O)CC[C@@H](C)[C@H]1CC[C@H]2[C@@H]3CC[C@@H]4C[C@H](OC(=O)Cc5cccc(CC(=O)O)c5)CC[C@]4(C)[C@H]3CC[C@]12C` [Compound 15] the “Inhibition … in words” value [1] was “lost the inhibitory activity; also recorded: loss of inhibitory activity”.
With `COC(=O)CC[C@@H](C)[C@H]1CC[C@H]2[C@@H]3CC[C@@H]4C[C@H](O)CC[C@]4(C)[C@H]3CC[C@]12C` [Compound 1] the “Inhibition … in words” value [1] was “loss of inhibitory activity”.
